Data on eleven compounds can be found in ChEMBL document CHEMBL3596119, “Synthesis and biological characterization of a promising F-18 PET tracer for vesicular acetylcholine transporter” (Bioorg Med Chem, 2015).

The Ki is a dissociation constant, usually derived from enzyme kinetics or from competition with a known ligand. Read a high Ki as a looser hold on the target.

The target in test [1] is T1, Vesicular acetylcholine transporter (Homo sapiens, UniProt Q16572).
T1 sequence (Q16572 whole entry): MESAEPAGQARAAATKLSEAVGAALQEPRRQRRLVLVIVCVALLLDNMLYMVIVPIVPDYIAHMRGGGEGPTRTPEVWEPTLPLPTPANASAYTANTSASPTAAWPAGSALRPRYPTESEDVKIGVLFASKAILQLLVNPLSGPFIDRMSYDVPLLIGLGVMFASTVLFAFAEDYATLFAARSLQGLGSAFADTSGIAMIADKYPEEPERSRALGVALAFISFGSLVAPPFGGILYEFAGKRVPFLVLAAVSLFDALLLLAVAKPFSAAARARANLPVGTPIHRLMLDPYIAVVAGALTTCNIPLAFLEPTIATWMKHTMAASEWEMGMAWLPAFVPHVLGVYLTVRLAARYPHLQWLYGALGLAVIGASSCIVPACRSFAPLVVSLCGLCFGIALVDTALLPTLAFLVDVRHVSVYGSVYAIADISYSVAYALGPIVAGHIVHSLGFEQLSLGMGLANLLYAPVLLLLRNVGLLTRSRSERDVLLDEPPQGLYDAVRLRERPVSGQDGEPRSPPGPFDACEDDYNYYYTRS
Description: Displacement of [3H]-vesamicol from human VAChT after 24 hrs by liquid scintillation spectrometry analysis.

Test [2] concerns the target Sigma non-opioid intracellular receptor 1 (Cavia porcellus, UniProt Q60492). Description: Displacement of (+)-[3H]pentazocine from sigma1 receptor in guinea pig brain membrane homogenates. The class given is cell membranes. A digest of the protocol:
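Run on guinea pig brain membrane homogenate (~300 μg protein) with 5 nM (+)-[3H]pentazocine. 10 μM haloperidol defined nonspecific binding. IC50 came from nonlinear regression with a one-site fit.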

Test [3] is described as follows: Displacement of [3H]DTG from sigma2 receptor in rat liver membrane homogenates. It is filed as cell membranes. The procedure, abridged:
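Run on rat liver membrane homogenate (~300 μg protein) with ~5 nM [3H]DTG plus 1 μM (+)-pentazocine to mask σ1 sites. 10 μM haloperidol defined nonspecific binding. IC50 came from nonlinear regression.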

Chain of Sigma non-opioid intracellular receptor 1 (Q60492 whole entry): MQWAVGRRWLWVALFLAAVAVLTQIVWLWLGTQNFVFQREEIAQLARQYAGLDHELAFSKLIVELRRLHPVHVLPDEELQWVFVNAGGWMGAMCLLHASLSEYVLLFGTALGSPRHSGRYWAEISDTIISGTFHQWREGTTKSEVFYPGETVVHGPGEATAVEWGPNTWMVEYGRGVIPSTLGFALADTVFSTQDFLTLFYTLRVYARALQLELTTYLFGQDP

Consider `O=C(c1ccc(OCCF)cc1)C1CCN([C@@H]2Cc3ccccc3C[C@H]2O)CC1`, for which the Ki in test [1] amounted to 1.74 nM; in test [2], 13.2 nM; in test [3], 1880 nM.
On the same counts, the results for `O=C(c1ccc(OCCOCCF)cc1)C1CCN([C@@H]2Cc3ccccc3C[C@H]2O)CC1` are 0.87 nM, 1580 nM and 8200 nM.
On the same counts, the results for `O=C(c1ccc(OCCOCCOCCF)cc1)C1CCN([C@@H]2Cc3ccccc3C[C@H]2O)CC1` are 1.23 nM, above 10000 nM and above 10000 nM.
Consider `O=C(c1ccc(F)cc1)C1CCN([C@@H]2Cc3c(O)cccc3C[C@H]2O)CC1`, for which the inhibitory constant (Ki) in test [1] amounted to 4.64 nM; in test [2], 8640 nM; in test [3], 1850 nM.
The matching figures for `O=C(c1ccc(F)cc1)C1CCN([C@@H]2Cc3cccc(O)c3C[C@H]2O)CC1`: 56.2 nM, 28.7 nM and 2600 nM.
On to `O=C(c1ccc(F)cc1)c1cccc2c1C[C@@H](N1CCC(c3ccccc3)CC1)[C@H](O)C2`, for which the affinity in test [3] corresponds to a Ki of 251 nM.
Turning to `O=C(c1ccc(F)cc1)C1CCN([C@@H]2Cc3c(cccc3OCCF)C[C@H]2O)CC1` (racemic), the Ki is 821 nM in test [2] and above 10000 nM in test [3].
On the same counts, the results for `O=C(c1ccc(F)cc1)C1CCN([C@@H]2Cc3cccc(OCCF)c3C[C@H]2O)CC1` (racemic) are above 10000 nM and 7140 nM.
For the compound `O=C(c1ccc(F)cc1)C1CCN(C2Cc3c(cccc3OCCF)CC2O)CC1` (single isomer, unassigned; (+)), the Ki in test [3] stood at 7800 nM.
Same read-out and setting: for `O=C(c1ccc(F)cc1)C1CCN(C2Cc3c(cccc3OCCF)CC2O)CC1` (single isomer, unassigned; (-)) the value was above 10000 nM; for `O[C@@H]1CCCC[C@H]1N1CCC(c2ccccc2)CC1` [VESAMICOL], 346 nM.
